# Bioassay records (PubChem)
# Sampled rows, rich in hits. Any-hit rate of the full collection: about 2.3%.
# PGC1a acetyl inh – inhibitors of PGC1a acetylation signal, primary screen, cell-based, U2OS, AlphaScreen, inhibitor mode | AlphaScreen anti-acetyl-lysine; with virally co-expressed GCN5 acetyltransferase | 350,000 compounds, 0.17% hits | inhibition, % at 15.6 µM;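 active = every replicate shows inhibition of at least 40%; inconclusive = mean inhibition at least 40% but some replicate below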;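 note: 0% = neutral control wells and 100% = positive control wells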
# EWS-Fli block – EWS/Fli-driven NR0B1 reporter inhibitors, primary screen, A673 cells, NR0B1 luciferase, luminescence, MLPCN library; viability-normalised; inhibition, % at 12.6 µM; 350,000 compounds, 0.67% hits;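 active = mean inhibition of at least 50% after viability correction, with every replicate also passing that limit; inconclusive = mean reaches 50% but only one of two replicates passes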;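 note: firefly luciferase signal divided by Alamar Blue viability fluorescence both relative to DMSO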
# PAX8 inh HTS – inhibitors of PAX8-driven TPO luciferase reporter, primary screen, RMG-I cells, single concentration; SteadyGlo, 24 h; inhibition, % at 12.6 µM; 360,000 compounds, 1.2% hits;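 active = mean replicate inhibition at least 60% with every replicate also reaching 60%; inconclusive = only one of the two criteria is met; inactive = mean below 60% and not all replicates reaching 60%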;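 note: luciferase light reporting Pax8 driven TPO promoter activity; plate controls were median of neutral control wells for no effect and mitoxantrone controls for full effect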
# CFTR F508del cor – F508del CFTR correction, initial screen, CFBE line, single point. CFBE cells, YFP halide quenching; stimulated with forskolin plus potentiator P3; % fluorescence drop versus neutral controls. activity (quench increase), % at 7.58 µM. 350,000 compounds, 0.36% hits;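 active = mean added fluorescence quench of at least 8% versus neutral control, with both replicates also reaching 8%; inconclusive = only one of the mean or replicate conditions met; inactive = mean below 8% and not both replicates reaching 8%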;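 note: cells transiently co-express mutant CFTR-F508del with the halide-sensitive YFP; corrector assay measuring rescue of mutant channel to the surface after 24 h compound exposure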
# Env fusion inh – inhibitors of HIV-1 Env-driven cell-cell fusion, primary screen, HeLa-JRFL effector, CEM21 target cells, luciferase; 360,000 compounds, 1.1% hits; inhibition, % at 12.3 µM;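 active = mean replicate inhibition score of at least 50 and every replicate individually at or above 50; inconclusive = only one of the two criteria met; inactive = mean below 50 and not all replicates reaching 50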;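 note: 0% = plate neutral controls and 100% = maraviroc near 300 nM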
# FN deposition inh – inhibitors of fibronectin matrix deposition, primary screen, AH1F cells, Alexa488-fibronectin fluorescence, plate reader | AH1F fibroblasts, overnight | inhibition, % at 12.6 µM | 350,000 compounds, 0.086% hits | AID 743247, 2014;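 active = mean inhibition across replicates of 30% or more, regardless of how many single replicates reach that level; inconclusive = mean under 30% yet at least half of replicates reach 30%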;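 note: positive control wells lacked labelled fibronectin entirely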
#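 Test system: AH1F fibroblast monolayer depositing Alexa488-labelled fibronectin into matrix. Input: 10000 cells per well. Technique: fluorescence, ex 485 nm, em 525 nm. Buffer or medium: DMEM plus 2% serum, read in PBS. Timing: 1 h cell adhesion before compound, then overnight fibronectin incubation. Compound: single dose, pinned. Read-out basis: inhibition from reduced deposited-fibronectin fluorescence.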
# Numbers without * were called inactive; ? = inconclusive; . = no result shown; ! = not confirmed by another sample; [ ] = another dose, or the depositor's remark.
SMILES,PGC1a acetyl inh,EWS-Fli block,PAX8 inh HTS,CFTR F508del cor,Env fusion inh,FN deposition inh
COCC(C)n1c(SCC(=O)N2CC(=O)Nc3ccccc32)nc2ccccc2c1=O (stereo unspecified),.,10,21,15*,.,1
COc1ccc(CN(C)C[C@H]2OCCCC[C@H](C)Oc3ccc(NS(=O)(=O)c4ccc(OC)cc4)cc3C(=O)N([C@H](C)CO)C[C@H]2C)cc1,-15,4,-4,0,-76[16.7 µM],4
O=S(=O)(c1cccc(F)c1)N1CCN(Cc2cccc(OCCO)c2)CC1,.,3,-6,-2,-10[16.7 µM],.
O=C(NCC[C@H]1CC[C@H](NC(=O)C2CC2)[C@H](CO)O1)c1ccc(F)cc1,8,-1,.,0,-5[16.7 µM],.
Cc1nc(SCc2nc3cc(Cl)c(F)cc3[nH]2)c2oc3ccccc3c2n1,-1,9,87*,1,66*,.
COc1cc(/C=C2/C(=O)CNC2=O)ccc1O,.,.,-11,.,-68,2
O=C(CN(C1CC1)S(=O)(=O)c1ccc(S(=O)(=O)N2CCCCCC2)cc1)Nc1ccccc1,8,.,.,.,.,.
C[C@@H]1C(=O)N[C@@H](c2cccc(Cl)c2)CC=CC[C@H](C)Oc2ccccc2C(=O)N1C (mixture of isomers),.,.,.,.,.,2
CC(C)[C@H]1COCc2cn(nn2)CC[C@@H](Cc2ccc(Cl)cc2)C(=O)N1,.,.,.,.,.,3
COc1ccc(/C=C/C(=O)OCC(=O)Nc2ccc(C)cc2)cc1S(=O)(=O)N1CCOCC1,.,-4,76*,1,.,3
CO[C@@H]1CN(C)C(=O)c2ccc(NC(=O)C3CC3)cc2OC[C@@H](C)N(C)C[C@H]1C,-12,10,-28,-5,.,-17
O=C(C[C@@H]1C[C@@H]2c3cc(NS(=O)(=O)c4ccc(F)cc4)ccc3O[C@@H]2[C@H](CO)O1)NCc1ccc(Oc2ccccc2)cc1,-1,25,56,-3,39[16.7 µM],4
O=C1/C(=C/c2ccccc2)SC(=S)N1CC(=O)N1CCCCC1c1cccnc1 (stereo unspecified),.,.,90*,-4,7,10
COc1cccc(C(=O)Nc2ccc3c(c2)C(=O)N(C)C[C@H](OC)[C@H](C)CN(CCc2ccccc2)[C@H](C)CO3)c1,3,1,3,-1,-6[16.7 µM],10
CCC(=O)N(C)C[C@H]1Oc2ncc(C#CCC(C)C)cc2C(=O)N([C@H](C)CO)C[C@@H]1C,-11,-25,.,0,-7[16.7 µM],9
COc1ccc(OC)c(C(=O)Cn2nnc(-c3ccc(N4CCOCC4)cc3)n2)c1,-3,22,3,10*,-10,3
O=C(COc1ccc(Cl)cc1Cl)NCCCN1CCOCC1,?,.,.,.,-12,0
C[C@@H]1CCCCO[C@@H](CN(C)Cc2ccncc2)[C@H](C)CN([C@H](C)CO)C(=O)c2cc(NC(=O)Nc3ccc(C(F)(F)F)cc3)ccc2O1,4,14,99*,2,19[16.7 µM],.
CON(C)c1nc(OCCNC(=O)OCc2ccc(Cl)cc2Cl)nc(N(C)C)n1,.,.,.,.,139*,10
Cc1ccc2c(c1)c1c3n2CCN(CC(N)=O)C3CCC1 (stereo unspecified),.,5,97*,-21,81*,15
CCOC(=O)c1ccc2nc(Nc3nc4ccc(F)cc4s3)sc2c1,.,80*,49,.,14,5
O=C(Nc1ccc(Cl)c(Cl)c1)N[C@H]1CC[C@H](CCn2cc(C3CC3)nn2)O[C@H]1CO,5,15,8,1,7[16.7 µM],3
Cc1ccc(Cn2ccsc2=NC(=O)COC(=O)c2ccc(NC(=O)CC#N)cc2)cc1,-6,11,-5,-1,31,.
C[C@H]1CN([C@@H](C)CO)C(=O)c2cc(C#Cc3ccncc3)cnc2O[C@H]1CN(C)CC1CCCC1,4,-16,-10,0,.,-12
COc1cccc(CNc2ncc(C(=O)Nc3cc(OC)c(OC)c(OC)c3)c(C)n2)c1,-1,52*,33,4,0,18
SMILES,PGC1a acetyl inh,EWS-Fli block,PAX8 inh HTS,CFTR F508del cor,Env fusion inh,FN deposition inh
COc1ccc(OC)c(N(CCN2C(=O)c3ccccc3C2=O)C(=O)CCl)c1,23,?,104*,-3,-16,11
COCCNC(=O)C[C@@H]1CC[C@@H](NC(=O)NC2CCCC2)[C@@H](CO)O1,-1,-3,12,0,-31[16.7 µM],0
O=C(C(Cc1ccccc1)N1C(=O)c2ccccc2C1=O)N1c2ccccc2CCc2ccccc21 (stereo unspecified),-31,21,5,-2,66*,-2
CC(NC(=O)CSc1ccc(S(=O)(=O)N2CCOCC2)cn1)c1ccc(Cl)cc1Cl (stereo unspecified),11,1,11,3,.,30*
O=C(C1CC1)N1C[C@@H]2N[C@H](C1)C2c1ccc(-c2ccccc2F)cc1 (stereo partly specified),-17,11,87*!,-1,.,10
C[C@@H]1CN([C@@H](C)CO)C(=O)Cc2cc(NC(=O)Nc3ccc(F)cc3)ccc2O[C@H]1CN(C)C(=O)Nc1ccc2c(c1)OCO2,6,5,3,2,5[16.7 µM],4
O=C(Nc1ccc(Cn2cccn2)cc1)c1ccc(COc2ccc(Br)cc2)cc1,-19,.,.,.,.,.
Nc1nc2ccccc2n1C(=O)c1ccccc1,.,61*,6,0,-16,1
N#C[C@@H]1[C@H](c2ccc(C3=CCCCC3)cc2)[C@H](CO)N1C(=O)NC1CCCCC1,-2,5,5,-1,7[16.7 µM],-6
COc1cc(C(=O)Nc2ccc3c(c2)CCN3C(C)=O)cc(OC)c1OC,.,67*,6,12*,-74,13
CC(C)CN(C(=O)C(c1ccccc1)c1ccccc1)c1c(N)n(CC(C)C)c(=O)[nH]c1=O,.,3,-2,1,79*,-4
CC(NC(=O)c1ccc([N+](=O)[O-])o1)C12CC3CC(CC(C3)C1)C2 (stereo unspecified),.,18,66*,-2,-19,4
CCCC#Cc1ccc2c(c1)[C@@H]1[C@@H](CCN1C(=O)C1CC1)[C@@H](CO)N2,.,.,.,.,.,-2
CCCCC1(Cc2ccc(OC)c([N+](=O)[O-])c2)C(=O)N(c2ccccc2)N(c2ccccc2)C1=O,-3,.,45,.,118*,1
Cc1ccc(-c2ccc([C@@H]3[C@H]4CN(C(=O)c5cccnc5)CC(=O)N4[C@H]3CO)cc2)cc1,0,8,18,6,.,.
Cn1nnnc1Sc1ncnc2scc(-c3ccc(Br)cc3)c12,22,43,100*,-4,-6,7
